# Test results: ChEMBL document CHEMBL1129589, “Anti-inflammatory 17beta-thioalkyl-16alpha,17alpha-ketal and -acetal androstanes: a new class of airway selective steroids for the treatment of asthma” (J Med Chem, 1996)
# What was measured:
# [1] = test system: Rattus norvegicus; experiment: Selectivity ratio of Topical vs Systemic routes of administration.; type: functional
# In short: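 Male Sprague-Dawley rats (about 350 g, six per group) received the steroid intratracheally under halothane. It was suspended in 1% carboxymethyl cellulose/0.2% Tween 80 and given at 0 h with saline and at 24 h with Sephadex G200 (final 5 mg/mL). At 48 h, lungs and thymus were weighed. The ratio compares doses giving 30% reduction of lung edema and of thymus weight in the same animals.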
# [2] = test system: Rattus norvegicus; experiment: In vivo suppression of thymus weight by 30% following i.t. administration.; type: functional; settings: inhaled or nasal
# In short: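 Male Sprague-Dawley rats (~350 g, six per group) dosed intratracheally under halothane anesthesia at 0 and 24 h. Vehicle: 1% carboxymethyl cellulose/0.2% Tween 80 suspension, sonicated. First dose given with saline, second with Sephadex G200 (final 5 mg/mL). Rats killed at 48 h; lungs and thymus weighed. Doses reducing Sephadex-induced edema and thymus weight by 30% calculated.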
# [3] = molecular target: T1, Glucocorticoid receptor (Rattus norvegicus, UniProt P06536); experiment: Steroid binding against the rat thymus glucocorticoid receptor
# T1 sequence (P06536 whole entry): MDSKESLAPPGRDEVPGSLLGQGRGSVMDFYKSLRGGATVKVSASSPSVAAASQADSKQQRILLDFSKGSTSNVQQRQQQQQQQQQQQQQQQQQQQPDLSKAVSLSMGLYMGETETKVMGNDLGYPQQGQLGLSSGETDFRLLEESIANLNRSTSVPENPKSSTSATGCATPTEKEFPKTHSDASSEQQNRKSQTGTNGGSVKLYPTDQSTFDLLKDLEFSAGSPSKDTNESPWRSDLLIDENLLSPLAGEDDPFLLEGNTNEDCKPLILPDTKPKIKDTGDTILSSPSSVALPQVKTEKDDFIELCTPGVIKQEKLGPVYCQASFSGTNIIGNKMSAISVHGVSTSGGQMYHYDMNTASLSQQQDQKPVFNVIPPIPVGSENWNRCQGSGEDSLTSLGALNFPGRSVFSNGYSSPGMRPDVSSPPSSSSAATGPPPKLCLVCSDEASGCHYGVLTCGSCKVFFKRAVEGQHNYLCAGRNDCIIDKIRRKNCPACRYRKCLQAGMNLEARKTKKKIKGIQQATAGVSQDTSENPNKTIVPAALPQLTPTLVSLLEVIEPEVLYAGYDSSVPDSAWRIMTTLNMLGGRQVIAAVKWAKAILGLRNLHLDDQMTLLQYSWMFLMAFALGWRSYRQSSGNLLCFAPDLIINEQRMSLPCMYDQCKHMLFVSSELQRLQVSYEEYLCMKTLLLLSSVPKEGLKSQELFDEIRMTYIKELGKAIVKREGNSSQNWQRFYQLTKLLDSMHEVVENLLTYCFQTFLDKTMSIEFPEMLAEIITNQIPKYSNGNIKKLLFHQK
# [4] = test system: H35; experiment: Induction of tyrosine aminotransferase activity in cultured rat liver H4IIE cells.; type: functional; settings: read-out: ED50 (the source's name)
# In short: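 Confluent H4IIE rat hepatoma cells (4-day culture) incubated overnight with steroid at 0-100 nM, in triplicate wells. Lysate equilibrated at 37 °C with α-ketoglutarate and pyridoxal phosphate in phosphate buffer, pH 7.3.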
# [5] = test system: Rattus norvegicus; experiment: In vivo inhibition of Rat lung edema following i.t. administration.; type: functional; settings: inhaled or nasal
# [6] = test system: Rattus norvegicus; experiment: Selectivity ratio of Topical vs Systemic routes of administration; type: functional
# In short: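 Male Sprague-Dawley rats (about 350 g, six per group) were dosed intratracheally under halothane at 0 and 24 h, as a sonicated suspension in 1% carboxymethyl cellulose/0.2% Tween 80. The first dose was given with saline, the second with Sephadex G200 (final 5 mg/mL). Lungs and thymus were weighed at 48 h. The ratio compares doses reducing edema and thymus weight by 30%, both measured in the same animals.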
SMILES,Selectivity [1],ED50 [2] [mg/kg],IC50 [3] [nM],EC50 [4] [nM],ED50 [5] [mg/kg],Selectivity [6]
CC1(C)O[C@@H]2C[C@H]3[C@@H]4C[C@H](F)C5=CC(=O)C=C[C@]5(C)[C@@]4(F)[C@@H](O)C[C@]3(C)[C@]2(SCF)O1,0.037,1.9,4.3,1,0.07,–
CS[C@@]12OC(C)(C)O[C@@H]1CC1C3CCC4=CC(=O)C=C[C@]4(C)[C@@]3(F)[C@@H](O)C[C@@]12C (stereo partly drawn),0.33,0.9,1.6,0.2,0.3,–
CCC[C@@H]1O[C@@H]2CC3C4CCC5=CC(=O)C=C[C@]5(C)[C@@]4(F)[C@@H](O)C[C@]3(C)[C@]2([S+](C)[O-])O1 (stereo partly drawn),–,3,3.2,23,> 3,>1
CCC[C@@H]1O[C@@H]2CC3C4CCC5=CC(=O)C=C[C@]5(C)[C@@]4(F)[C@@H](O)C[C@]3(C)[C@]2(Sc2ccccn2)O1 (stereo partly drawn),–,> 3,12,> 100,> 3,–
CCC[C@@H]1O[C@@H]2CC3C4C[C@H](F)C5=CC(=O)C=C[C@]5(C)[C@@]4(F)[C@@H](O)C[C@]3(C)[C@]2(SC)O1 (stereo partly drawn),0.2,0.54,2.4,0.4,0.11,–
CCCC1O[C@@H]2C[C@H]3[C@@H]4CCC5=CC(=O)C=C[C@]5(C)[C@H]4[C@@H](O)C[C@]3(C)[C@]2(C(=O)CO)O1 (stereo partly drawn) [BUDESONIDE],0.4,0.96,2.9,0.2,0.39,–
CCC[C@@H]1O[C@@H]2CC3C4CCC5=CC(=O)C=C[C@]5(C)[C@@]4(F)[C@@H](O)C[C@]3(C)[C@]2(SCF)O1 (stereo partly drawn),>0.75,4,3.3,1.2,> 3,–
CCC[C@@H]1O[C@@H]2CC3C4CCC5=CC(=O)C=C[C@]5(C)[C@@]4(F)[C@@H](O)C[C@]3(C)[C@]2(SC(C)C)O1 (stereo partly drawn),–,> 3,5.5,7,> 3,–
CC=C[C@@H]1O[C@@H]2C[C@H]3[C@@H]4CCC5=CC(=O)C=C[C@]5(C)[C@@]4(F)[C@@H](O)C[C@]3(C)[C@]2(SC)O1,>2.73,1.1,1.8,1.1,> 3,–
CC1(C)O[C@@H]2C[C@H]3[C@@H]4CCC5=CC(=O)C=C[C@]5(C)[C@@]4(F)[C@@H](O)C[C@]3(C)[C@]2(S(C)(=O)=O)O1,1.57,1.4,5.3,13,2.2,–
CCC[C@@H]1O[C@@H]2CC3C4CCC5=CC(=O)C=C[C@]5(C)[C@@]4(F)[C@@H](O)C[C@]3(C)[C@]2(SCC)O1 (stereo partly drawn),>0.43,7,3.3,1.5,> 3,–
CCC[C@@H]1O[C@@H]2CC3C4C[C@H](F)C5=CC(=O)CC[C@]5(C)[C@@]4(F)[C@@H](O)C[C@]3(C)[C@]2(SC)O1 (stereo partly drawn),0.06,1,2.2,0.3,0.06,–
"CCC(=O)O[C@]1(C(=O)SCF)C(C)C[C@H]2[C@@H]3C[C@H](F)C4=CC(=O)C=C[C@]4(C)[C@@]3(F)[C@@H](O)C[C@@]21C (single isomer, unassigned) [FLUTICASONE PROPIONATE]",–,0.47,–,0.1,0.05,–
CC1(C)O[C@@H]2CC3C4CCC5=CC(=O)C=C[C@]5(C)[C@@]4(F)[C@@H](O)C[C@]3(C)[C@]2(Sc2ccccn2)O1 (stereo partly drawn),–,> 3,22,50,> 3,–
CCC[C@@H]1O[C@@H]2CC3C4CCC5=CC(=O)CC[C@]5(C)[C@@]4(F)[C@@H](O)C[C@]3(C)[C@]2(SC)O1 (stereo partly drawn),–,5.2,–,0.7,3.6,–
CCC[C@@H]1O[C@@H]2CC3C4C[C@H](F)C5=CC(=O)C=C[C@]5(C)[C@@]4(F)[C@@H](O)C[C@]3(C)[C@]2(SCF)O1 (stereo partly drawn),0.065,4.6,2.2,0.3,0.3,–
CCS[C@]1(SC)CC[C@H]2[C@@H]3CCC4=CC(=O)C=C[C@]4(C)[C@@]3(F)[C@@H](O)C[C@@]21C,1.91,1.1,2.3,2,2.1,–
CS[C@@]12OC(C)(C)O[C@@H]1CC1C3C[C@H](F)C4=CC(=O)C=C[C@]4(C)[C@@]3(F)[C@@H](O)C[C@@]12C (stereo partly drawn),0.4,3.2,2.2,0.2,1.3,–
CCC[C@@H]1O[C@@H]2CC3C4CCC5=CC(=O)C=C[C@]5(C)[C@@]4(F)[C@@H](O)C[C@]3(C)[C@]2(SC)O1 (stereo partly drawn),>0.56,1.8,1.7,1.7,> 1,–
